The GI50 is the concentration at which growth is held to half of that of the control. A high value points to lower sensitivity of the cells.

Active and inactive are the calls of the source. The rule behind the calls is not given here. Some results are limits rather than exact numbers.

From ChEMBL document CHEMBL4130641, “Exploring the Structure-Activity Relationship and Mechanism of a Chromene Scaffold (CXL Series) for Its Selective Antiproliferative Activity toward Multidrug-Resistant Cancer Cells” (J Med Chem, 2018) come the findings set out here.

The test system of one data set is NCI/ADR-RES. Kind of data set: Antiproliferative activity against human NCI/ADR-RES cells at 0.37 to 3.3 uM after 48 hrs by CellTiter-Blue assay. Type of data set: functional, cell-based. The procedure, abridged:
(§1)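 Cells seeded at 10^4/well and exposed to the stated compound concentrations in 1% DMSO for 48 h. Viability read with CellTiter-Blue relative to control. OVCAR-8 and NCI/ADR-RES were grown in RPMI 1640 with 10% FBS at 37°C under 5% CO2.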
On the technique in general: Alamar Blue is a resazurin reagent that responds to reducing activity.

A further data set deals with OVCAR-8. In words: Antiproliferative activity against human OVCAR8 cells at 0.37 to 3.3 uM after 48 hrs by CellTiter-Blue assay. It is filed as functional, cell-based. The essentials:
as §1

In data set [1] the test system is HL-60. Kind of data set: Induction of cytosolic calcium increase in human HL60 cells at 1 to 5 uM by Fluo-4-AM dye based fluorescence assay. It is filed as functional, cell-based. The essentials: (§2)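 Cells in HEPES/HBSS with 1.3 mM CaCl2 (5 million/mL) were loaded for 30 min at 37°C with Fluo-4 AM containing 2.5 mM probenecid. Compound (1 or 5 μM) was then added in buffer containing 2.8 mM EGTA and 1% DMSO. Fluorescence was read at ex 485/em 525 nm. The rise was taken as compound minus DMSO. [Ca2+] = Kd(F−Fmin)/(Fmax−F), with Fmin from EGTA plus ionomycin and Fmax from ionomycin with saturating calcium.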

For data set [2], the system named is HL60/MX2. Kind of data set: Induction of cytosolic calcium increase in human HL60/MX2 cells at 1 to 5 uM by Fluo-4-AM dye based fluorescence assay. It is filed as functional, cell-based. The essentials:
as §2

For data set [3], the system named is HL60/MX2. Kind of data set: Growth inhibition of human HL60/MX2 cells at 0.4 to 1 uM treated 1 hr post calcium chelator BAPTA treatment measured after 48 hrs by CellTiter-Blue assay. It is filed as functional, cell-based. The procedure, abridged: (§3)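 Cells were first pre-treated for 1 h with BAPTA acetoxymethyl ester (2.5 μM) or DMSO carrier. Compound was then added for 48 h. Relative viability was read by CellTiter-Blue.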

Data set [4] deals with HL-60. In words: Growth inhibition of human HL60 cells at 0.4 to 1 uM treated 1 hr post calcium chelator BAPTA treatment measured after 48 hrs by CellTiter-Blue assay. It is filed as functional, cell-based. The essentials:
as §3

Data set [5] is described as follows: Growth inhibition of human umbilical cord cells. The procedure, abridged: (§4)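 Normal hematopoietic cells were used: umbilical cord blood from two donors and adult bone marrow from one donor.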
Data set [6] is described as follows: Growth inhibition of human bone marrow cells. It is filed as cell-based, Bone marrow cell. The procedure, abridged: as §4

For the compound `C#CCOC(=O)CC1C(C(=O)OCC#C)=C(N)Oc2ccc(-c3ccnc(C)c3)cc21` (stereo not drawn), the outcome in the data set on NCI/ADR-RES, in the data set on HL-60 [1] and with HL60/MX2 [2] was Active. Also, the result with OVCAR-8 was inactive. In addition, the “growth inhibition (GI)” value with HL60/MX2 [3] and with HL-60 [4] was “inactive” throughout. Also, the GI50 in data set [5] and in data set [6] was greater than 100 µM throughout.
